TNAP act hi DEA = TNAP activators at high phosphate acceptor level, primary screen, biochemical, luminescence, uHTS | Alkaline phosphatase, tissue-nonspecific isozyme (Homo sapiens), P05186 | 200,000 tested, under 10 active | activation factor at 20 µM | AID 1136, 2008 | purified TNAP, CDP-star luminescence, 1 M DEA, 30 min; active compounds read high; 0 = EDTA background, 1 = DMSO-only activity;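 active means activation factor at least 2 at 20 µM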
Target sequence (P05186 whole entry, looked up): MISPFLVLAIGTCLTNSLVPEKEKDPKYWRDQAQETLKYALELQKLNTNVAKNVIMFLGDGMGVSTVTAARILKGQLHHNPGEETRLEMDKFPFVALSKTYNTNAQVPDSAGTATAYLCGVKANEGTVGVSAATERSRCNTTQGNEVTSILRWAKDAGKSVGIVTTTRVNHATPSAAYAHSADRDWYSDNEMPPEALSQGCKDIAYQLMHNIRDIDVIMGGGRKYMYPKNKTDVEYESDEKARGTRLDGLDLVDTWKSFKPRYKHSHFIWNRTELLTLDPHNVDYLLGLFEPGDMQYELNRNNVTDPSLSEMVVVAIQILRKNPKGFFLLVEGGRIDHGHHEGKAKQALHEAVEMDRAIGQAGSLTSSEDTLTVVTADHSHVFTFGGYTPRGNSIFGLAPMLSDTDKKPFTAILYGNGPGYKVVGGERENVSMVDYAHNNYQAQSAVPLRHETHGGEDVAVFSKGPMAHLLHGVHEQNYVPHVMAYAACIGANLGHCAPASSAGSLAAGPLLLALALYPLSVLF
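Measured by: Luminescent substrate turnover signal | Test system: Human TNAP | Input: TNAP 1/800 final | Dosing: 20 µM single point | Schedule: 30 min, room temperature | Controls: EDTA wells as negative control, DMSO wells as positive control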
G6PDH counter = L. mesenteroides G6PDH inhibitors, counter-screen for G6PDH-coupled screening assays, biochemical, Leuconostoc mesenteroides enzyme; inhibition, % at 5 µM; glucose-6-phosphate dehydrogenase [Leuconostoc mesenteroides]; Purified L. mesenteroides G6PDH, diaphorase/resazurin coupled fluorescence, 45 min; AID 1020, 2008; 200,000 compounds, 0.12% hits; in the data active means inhibition above about 50%
p97 ATPase inh = inhibitors of human p97 ATPase, primary screen, biochemical | recombinant p97 ATPase, Kinase-Glo ATP luminescence, 3 h | 220,000 compounds, 0.42% hits | inhibition, % at 8 µM | Transitional endoplasmic reticulum ATPase (Homo sapiens), P55072; in the data active means inhibition above about 15%;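 further: 0% = DMSO vehicle and 100% = wells lacking enzyme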
TNAP inh no acc = human TNAP enzyme inhibitors, primary screen, biochemical, luminescent, no phosphate acceptor, uHTS. purified TNAP, CDP-star luminescence, 30 min. inhibition, % at 20 µM. 200,000 compounds, 0.26% hits;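 active means tissue-nonspecific alkaline phosphatase inhibition above about 50% at 20 µM in the single-dose screen, limit read from the data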;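 further: 0% = DMSO negative control and 100% = EDTA positive control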
TNAP inh hiacc = human TNAP enzyme inhibitors, primary screen, biochemical, luminescent, high phosphate acceptor level, uHTS; Alkaline phosphatase, tissue-nonspecific isozyme (Homo sapiens), P05186; purified TNAP, CDP-star luminescence, 1 M DEA; inhibition, % at 20 µM; 200,000 compounds, 0.03% hits; AID 1135, 2008;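 active means over 50% inhibition of tissue-nonspecific alkaline phosphatase at 20 µM in the single-dose screen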;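 further: plate controls were DMSO wells for no effect and EDTA-quenched wells as full inhibition for full effect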
DTT redox prof = compounds producing H2O2 with reducing agent – biochemical, NIH compound library profiling, artefact control for MLSCN library redox annotation, primary screen; DTT-dependent redox cycling H2O2, phenol red/HRP absorbance; 100% = 100 µM peroxide control, 0% = buffer; activation, % at 10 µM; 200,000 compounds, 0.03% hits; AID 878, 2007;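 active means activation of at least 50% relative to the plate's high and low controls in the primary single-dose screen; inactive means activation below 50%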;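 further: compound incubated with DTT at 0.8 mM final as the reducing agent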
p97 confirm = p97 ATPase inhibitors, retest, confirmation, biochemical; recombinant p97 ATPase, Kinase-Glo ATP luminescence; inhibition, % at 8 µM; 760 compounds, 44% hits; shares compounds with p97 ATPase inh;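 active means percent inhibition of p97 ATPase above a set limit, the primary screen's mean plus 3 SD, cut at about 15% in these data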;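 further: 0% = DMSO wells and 100% = wells lacking p97 protein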
The depositor's hits bear a star; x = no result given. Compounds with a hit are over-represented: about 0.79% of the library has one in this group of screens.

SMILES | TNAP act hi DEA | G6PDH counter | p97 ATPase inh | TNAP inh no acc | TNAP inh hiacc | DTT redox prof | p97 confirm
Cc1cc(/C=C2\SC(=S)NC2=O)c(C)n1-c1cccc(O)c1 | x | x | 18.4* | x | x | x | 15.8*
OCC#Cc1ncc(C(F)(F)F)cc1Cl | 1.1 | 10.7 | 28.2* | -7.8 | -6.5 | -1.3 | 33.0*
O=C(NC1(O)C(=O)c2ccccc2C1=O)c1ccc(C(F)(F)F)cc1 | x | x | 27.0* | x | x | x | 27.6*
Cc1cccc(C)c1NC(=O)C(C)c1ccc(-c2ccccc2)c(F)c1 (stereo not drawn) | 1 | 16.7 | 3.0 | -6.4 | -2.8 | -1.6 | x
CC(=O)Nc1cccc(-c2cn3ccc(C)cc3n2)c1 | 1 | 14.6 | 17.4* | -0.8 | 4.4 | 0.9 | 21.3*
Cc1ccc(CSCCNS(=O)(=O)c2ccccc2)cc1 | 1 | -5.2 | -2.3 | -9.3 | -2.7 | -0.3 | x
CN(C)C=NC(=O)c1cn(-c2ccc(F)cc2)c(=O)c2ccccc12 | 1 | 14.0 | 16.1* | 12.3 | -0.9 | 9.0 | 1.6
O=[N+]([O-])c1cc(-c2n[nH]c(-c3ccccc3)n2)cc([N+](=O)[O-])c1 | 1 | 3.0 | 4.6 | 40.0 | -2.6 | -1.0 | x
O=C(O)c1cccc(Nc2ncnc3ccc(Br)cc23)c1 | x | x | 16.8* | x | x | x | 20.6*
NS(=O)(=O)c1ccc(CCNC(=O)CCCn2c(=O)[nH]c3ccc(Br)cc3c2=O)cc1 | 1 | 0.8 | 26.3* | -6.6 | -1.2 | -0.3 | 9.9
COc1ccc(-c2csc(N(Cc3ccco3)C(=O)c3cccs3)n2)cc1 | x | x | 39.0* | x | x | x | 16.3*
CC(Sc1ccsc1[N+](=O)[O-])C(=O)NCc1ccccc1 (stereo not drawn) | 1.1 | 2.3 | 15.9* | -18.0 | -6.9 | 0.2 | 8.0
O=C(Cc1ccccc1)NC1(Cc2ccc(O)cc2)CCCCC1 | 1 | 18.9 | 0.0 | -2.7 | 3.6 | -0.2 | x
c1ccc(CN2CCN(c3ncnc4c3[nH]c3ccccc34)CC2)cc1 | 1.1 | 1.8 | 14.9* | -6.9 | -5.8 | 2.7 | 10.5
O=C1C=C(NCc2ccccc2)c2ccccc2C1=O | 1 | 53.2* | 47.6* | 5.7 | -0.4 | -0.3 | 33.1*
COc1ccc2c(c1OC)C(=O)OC2C1c2c(cc3c(c2OC)OCO3)CCN1C (stereo not drawn) | 1 | 8.1 | 1.8 | -11.7 | -3.3 | -0.3 | x
CCN(Cc1ccncc1)C(=O)CSc1ccc2ccccc2c1 | 1.1 | 1.9 | -0.3 | -8.1 | -6.7 | -1.6 | x
COc1ccc(/C=C/C(=O)c2ccc3c4c(cccc24)CC3)cc1OC | 1 | 1.2 | 2.2 | -3.6 | -1.7 | 0.7 | x
COc1cc(/C=c2\sc3n(c2=O)C(c2ccccc2)C(c2ccccc2)=NN=3)ccc1O (stereo not drawn) | 0.8 | 10.5 | 16.2* | 23.8 | 23.3 | -4.9 | 9.4
COc1ccc(N=Nc2n(C)c3ccccc3[n+]2C)cc1 | x | x | -71.3 | x | x | x | x
Cc1[nH][nH]c(=O)c1C(c1ccc(-c2ccc(Cl)c(C(=O)O)c2)o1)c1c(C)[nH][nH]c1=O | 0.9 | 32.8 | 16.0* | 10.7 | 8.2 | 0.3 | 34.7*
O=C(CCl)Nc1cn(-c2ccccc2)nc1-c1ccc(F)cc1 | 1.1 | -4.1 | 17.1* | -11.0 | -7.0 | 0.1 | 26.3*
Cc1ccc2c(C(=O)CCl)c(C)[nH]c2c1 | x | x | 36.5* | x | x | x | 39.8*
O=C(COc1ccccc1C(=O)Nc1ccccc1)c1ccc(Br)cc1 | 1 | -0.9 | 1.3 | -15.2 | -4.7 | 0.0 | x
Cc1nc2ccccc2n1CC(=O)NCCN1CCCC1 | 1 | 0.6 | 35.4* | -11.3 | -3.7 | 0.8 | 7.0
SMILES | TNAP act hi DEA | G6PDH counter | p97 ATPase inh | TNAP inh no acc | TNAP inh hiacc | DTT redox prof | p97 confirm
CCS(=O)(=O)n1nc(-c2ccc(Cl)cc2)nc1N | 1 | 13.6 | 1.9 | 12.5 | 3.2 | -0.6 | x
COc1ccccc1NC(=O)CN1CCC(n2nnc3cc(F)ccc32)CC1 | 1 | 8.9 | 5.8 | -9.4 | -3.4 | -0.3 | x
CC(=O)c1ccc(OCC(O)CN2CCN(CCO)CC2)cc1 (stereo not drawn) | 1 | -5.3 | -1.9 | -18.5 | -3.8 | -0.8 | x
CCn1c(/C=C/N(C(C)=O)c2ccccc2)[n+](CCCS(=O)(=O)[O-])c2cc(Cl)c(Cl)cc21 | 1 | 8.0 | 18.4* | -12.8 | -2.7 | 11.3 | 4.7
O=C1CC(=O)N(c2cccc(F)c2)N1 | 1 | -0.7 | 21.9* | -1.6 | -4.3 | 0.1 | 9.2
CC(C)c1onc(C(=O)N2CCC(C(N)=O)CC2)c1[N+](=O)[O-] | x | x | 5.8 | x | x | x | x
COc1cccc(N2CCN(C(=O)CSc3ccc(F)cc3)CC2)c1 | 1 | 6.1 | -7.3 | -6.9 | 2.5 | -0.5 | x
O=C(CN(C(=O)Cn1nnc(-c2cccs2)n1)c1ccc2c(c1)OCCO2)NC1CCCCC1 | 1.1 | 11.1 | 15.4* | -0.4 | -6.4 | -0.4 | 7.2
CCN1C(=O)c2cccc3cccc1c23 | 1 | 5.5 | 1.2 | -8.8 | -2.6 | -0.5 | x
CN1CN(C)c2cccc3cccc1c23 | 1 | 3.1 | 29.4* | -13.5 | -3.7 | 0.5 | 4.6
CCS(=O)(=O)Nc1c(C(=O)OC)[nH]c2ccccc12 | 1.1 | 2.1 | 7.4 | -13.0 | -7.7 | -1.4 | x
CCOc1cc(CNCC2CCCN2CC)cc(Cl)c1OC (stereo not drawn) | 1.1 | 4.9 | 11.8 | -8.6 | -6.6 | -0.5 | x
CCOc1cc(/C=C2\C(=O)N(c3ccc(C(N)=O)cc3)N=C2C)ccc1OC(=O)c1cccs1 | 1 | 10.8 | 12.2 | -9.1 | 0.4 | 1.1 | x
CN(C)c1ccc2c(c1)Sc1cc(N(C)C)ccc1N2C(=O)c1ccccc1 | x | x | 11.2 | x | x | x | x
CC1=NN(c2ccccc2)C(=O)C1 | 1 | 4.9 | 20.5* | -13.9 | -4.7 | 0.1 | 6.1
O=C(CCn1cccc1)NCc1ccccc1 | 1 | -2.1 | 2.8 | -13.1 | -3.4 | -0.4 | x
CCOc1ccccc1NS(=O)(=O)c1cn(C)c(=O)n(C)c1=O | x | x | 2.6 | x | x | x | x
CCS(=O)(=O)Nc1c(C(=O)O)[nH]c2ccccc12 | 1.1 | 5.6 | 20.2* | -3.9 | -5.0 | -2.6 | 5.7
Cc1cc(Nc2nc3ccccc3nc2Cl)n(-c2ccccc2)n1 | 1 | 7.4 | 2.0 | -4.9 | -2.0 | 0.0 | x
CCC(=O)Nc1cccc(NC(=O)CSc2nnc(-c3ccc(NS(C)(=O)=O)cc3)n2CC)c1 | 1 | -1.6 | -1.3 | -4.2 | 2.2 | 0.0 | x
